For three molecules, inhibition and residual activity results are on record in ChEMBL document CHEMBL5696442, “Discovery of type II inhibitors of TGFβ-activated kinase 1 (TAK1) and mitogen-activated protein kinase kinase kinase kinase 2 (MAP4K2)” (J Med Chem, 2015).

Experiment [1] deals with T1, Serine/threonine-protein kinase greatwall (Homo sapiens) (UniProt Q96GX5).
T1 sequence (whole entry): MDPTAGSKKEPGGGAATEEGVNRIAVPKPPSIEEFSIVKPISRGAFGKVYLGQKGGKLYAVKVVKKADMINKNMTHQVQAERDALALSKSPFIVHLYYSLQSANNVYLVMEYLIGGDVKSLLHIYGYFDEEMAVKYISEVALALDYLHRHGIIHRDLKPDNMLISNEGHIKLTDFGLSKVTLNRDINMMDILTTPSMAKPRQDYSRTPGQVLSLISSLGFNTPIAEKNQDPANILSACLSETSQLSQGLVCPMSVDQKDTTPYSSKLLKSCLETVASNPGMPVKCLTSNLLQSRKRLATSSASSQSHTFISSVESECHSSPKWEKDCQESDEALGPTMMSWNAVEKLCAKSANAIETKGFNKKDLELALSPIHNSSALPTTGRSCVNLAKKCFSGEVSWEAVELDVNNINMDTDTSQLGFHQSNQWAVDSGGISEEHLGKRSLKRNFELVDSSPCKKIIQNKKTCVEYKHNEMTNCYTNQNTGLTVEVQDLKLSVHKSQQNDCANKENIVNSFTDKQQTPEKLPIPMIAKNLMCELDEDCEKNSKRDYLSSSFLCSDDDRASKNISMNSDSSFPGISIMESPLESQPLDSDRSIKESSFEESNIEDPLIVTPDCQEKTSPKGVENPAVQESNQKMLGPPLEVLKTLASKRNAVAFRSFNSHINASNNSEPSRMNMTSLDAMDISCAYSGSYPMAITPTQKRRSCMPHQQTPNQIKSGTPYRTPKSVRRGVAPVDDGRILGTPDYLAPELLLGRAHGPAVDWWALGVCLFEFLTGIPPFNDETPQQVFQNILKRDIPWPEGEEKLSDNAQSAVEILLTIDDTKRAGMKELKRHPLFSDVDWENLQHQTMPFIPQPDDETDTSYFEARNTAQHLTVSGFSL
As to the kind of experiment: Inhibition of MASTL Lys2 labeling site in human Huh-7 cell lysate at 1 uM by KiNativ Profiling analysis relative to control. Format: subcellular.

Experiment [2] deals with Membrane-associated tyrosine- and threonine-specific cdc2-inhibitory kinase (Homo sapiens) (UniProt Q99640). As to the kind of experiment: Inhibition of PKMYT1 (unknown origin) at 1 uM by Ambit Kinomescan binding assay relative to control.
Experiment [3] concerns the target Tyrosine-protein kinase JAK1 (Homo sapiens) (UniProt P23458). As to the kind of experiment: Inhibition of JAK1 domain2 ACT labeling site in human A-375 cells at 0.5 uM by KiNativ Profiling analysis relative to control. It counts as cell-based.
The target of experiment [4] is T2, Serine/threonine-protein kinase ULK1 (Homo sapiens) (UniProt O75385).
T2 sequence (whole entry): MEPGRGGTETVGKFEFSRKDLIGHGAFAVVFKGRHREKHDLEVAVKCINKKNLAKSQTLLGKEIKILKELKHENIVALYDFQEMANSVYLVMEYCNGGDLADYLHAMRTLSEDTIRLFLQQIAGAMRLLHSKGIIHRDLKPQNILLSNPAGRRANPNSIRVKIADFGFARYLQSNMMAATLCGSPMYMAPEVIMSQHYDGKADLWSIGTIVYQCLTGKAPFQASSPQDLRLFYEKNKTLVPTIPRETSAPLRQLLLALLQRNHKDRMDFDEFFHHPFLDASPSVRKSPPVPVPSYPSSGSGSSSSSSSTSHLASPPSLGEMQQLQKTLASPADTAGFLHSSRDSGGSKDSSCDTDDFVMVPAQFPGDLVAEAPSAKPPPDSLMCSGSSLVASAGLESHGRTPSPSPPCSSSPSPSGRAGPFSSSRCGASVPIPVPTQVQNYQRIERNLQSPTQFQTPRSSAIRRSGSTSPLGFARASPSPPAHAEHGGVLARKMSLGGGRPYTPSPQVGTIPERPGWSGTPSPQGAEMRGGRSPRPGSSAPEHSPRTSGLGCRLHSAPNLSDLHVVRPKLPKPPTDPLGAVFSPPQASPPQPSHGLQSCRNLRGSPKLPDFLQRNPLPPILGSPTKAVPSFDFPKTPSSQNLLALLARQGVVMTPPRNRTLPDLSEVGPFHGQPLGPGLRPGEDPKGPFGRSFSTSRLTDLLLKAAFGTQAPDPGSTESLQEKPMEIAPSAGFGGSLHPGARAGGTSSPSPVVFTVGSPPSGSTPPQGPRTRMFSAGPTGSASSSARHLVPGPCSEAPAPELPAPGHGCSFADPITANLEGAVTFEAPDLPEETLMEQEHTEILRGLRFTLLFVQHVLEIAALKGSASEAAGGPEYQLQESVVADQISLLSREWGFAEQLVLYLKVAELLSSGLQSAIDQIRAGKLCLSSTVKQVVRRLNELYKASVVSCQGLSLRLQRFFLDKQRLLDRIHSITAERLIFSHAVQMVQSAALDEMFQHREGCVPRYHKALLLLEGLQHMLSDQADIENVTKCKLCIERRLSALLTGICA
As to the kind of experiment: Inhibition of ULK1 (unknown origin) at 1 uM by Ambit Kinomescan binding assay relative to control.

Experiment [5] deals with Mitogen-activated protein kinase kinase kinase kinase 4 (Homo sapiens, UniProt O95819). As to the kind of experiment: Inhibition of ZC1/HGK K1 labeling site harbouring TGQLAAIKVMDVTEDEEEEIKLEINMLKK in human Huh-7 cells at 1 uM by KiNativ Profiling analysis relative to control. Format: cell-based.
The target in experiment [6] is c-Jun N-terminal kinase, JNK (Homo sapiens) (UniProt P45983+P53779+P45984). As to the kind of experiment: Inhibition of JNK1/2/3 K2 labeling site in human Huh-7 cells at 1 uM by KiNativ Profiling analysis relative to control. It counts as cell-based.
Experiment [7] has as its target Serine/threonine-protein kinase 38 (Homo sapiens) (UniProt Q15208). As to the kind of experiment: Inhibition of NDR1 ACT labeling site in human A-375 cells at 0.5 uM by KiNativ Profiling analysis relative to control. Format: cell-based.
In experiment [8] the target is Rho-associated protein kinase 1 (Homo sapiens) (UniProt Q13464). As to the kind of experiment: Inhibition of ROCK1 Lys2 labeling site in human A-375 cells at 0.5 uM by KiNativ Profiling analysis relative to control. Format: cell-based. Summed up:
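Live A375 melanoma cells were treated with compound at 5 or 0.5 μM, then lysed. Lysates were labeled with a lysine-reactive ATP or ADP-biotin probe. Read-out was the compound's protection of kinase labeling sites from probe labeling (KiNativ).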

Experiment [9] in a line: Inhibition of […] ATP labeling site in human Huh-7 cells at 1 uM by KiNativ Profiling analysis relative to control. To be noted: condition cancer.
The target of experiment [10] is Serine/threonine-protein kinase 33 (Homo sapiens) (UniProt Q9BYT3). Briefly: Inhibition of STK33 (unknown origin) at 10 uM by Ambit Kinomescan binding assay.
Experiment [11] deals with Proto-oncogene tyrosine-protein kinase receptor Ret (Homo sapiens) (UniProt P07949). As to the kind of experiment: Inhibition of RET (unknown origin) at 10 uM by Ambit Kinomescan binding assay relative to control; values are per cent of control.

Active and inactive are the calls of the source. No cut-off for these calls is given here.

Chain of Membrane-associated tyrosine- and threonine-specific cdc2-inhibitory kinase (Homo sapiens) (Q99640 whole entry, the tested form may be a part): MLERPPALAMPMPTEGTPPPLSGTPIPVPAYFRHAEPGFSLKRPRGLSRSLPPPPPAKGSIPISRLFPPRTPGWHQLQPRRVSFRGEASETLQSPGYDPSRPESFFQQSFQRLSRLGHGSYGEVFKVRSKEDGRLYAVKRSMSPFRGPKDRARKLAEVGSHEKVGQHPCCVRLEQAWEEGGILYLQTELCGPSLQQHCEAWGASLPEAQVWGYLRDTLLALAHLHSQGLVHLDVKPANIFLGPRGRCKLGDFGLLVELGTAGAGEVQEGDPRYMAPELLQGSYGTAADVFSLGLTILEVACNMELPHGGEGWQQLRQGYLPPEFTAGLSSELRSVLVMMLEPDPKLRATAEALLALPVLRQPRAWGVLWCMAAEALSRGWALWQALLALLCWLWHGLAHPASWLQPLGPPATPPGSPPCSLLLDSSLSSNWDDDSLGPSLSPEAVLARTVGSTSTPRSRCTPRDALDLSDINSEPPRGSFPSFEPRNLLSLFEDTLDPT
Chain of Tyrosine-protein kinase JAK1 (Homo sapiens) (P23458 whole entry, the tested form may be a part): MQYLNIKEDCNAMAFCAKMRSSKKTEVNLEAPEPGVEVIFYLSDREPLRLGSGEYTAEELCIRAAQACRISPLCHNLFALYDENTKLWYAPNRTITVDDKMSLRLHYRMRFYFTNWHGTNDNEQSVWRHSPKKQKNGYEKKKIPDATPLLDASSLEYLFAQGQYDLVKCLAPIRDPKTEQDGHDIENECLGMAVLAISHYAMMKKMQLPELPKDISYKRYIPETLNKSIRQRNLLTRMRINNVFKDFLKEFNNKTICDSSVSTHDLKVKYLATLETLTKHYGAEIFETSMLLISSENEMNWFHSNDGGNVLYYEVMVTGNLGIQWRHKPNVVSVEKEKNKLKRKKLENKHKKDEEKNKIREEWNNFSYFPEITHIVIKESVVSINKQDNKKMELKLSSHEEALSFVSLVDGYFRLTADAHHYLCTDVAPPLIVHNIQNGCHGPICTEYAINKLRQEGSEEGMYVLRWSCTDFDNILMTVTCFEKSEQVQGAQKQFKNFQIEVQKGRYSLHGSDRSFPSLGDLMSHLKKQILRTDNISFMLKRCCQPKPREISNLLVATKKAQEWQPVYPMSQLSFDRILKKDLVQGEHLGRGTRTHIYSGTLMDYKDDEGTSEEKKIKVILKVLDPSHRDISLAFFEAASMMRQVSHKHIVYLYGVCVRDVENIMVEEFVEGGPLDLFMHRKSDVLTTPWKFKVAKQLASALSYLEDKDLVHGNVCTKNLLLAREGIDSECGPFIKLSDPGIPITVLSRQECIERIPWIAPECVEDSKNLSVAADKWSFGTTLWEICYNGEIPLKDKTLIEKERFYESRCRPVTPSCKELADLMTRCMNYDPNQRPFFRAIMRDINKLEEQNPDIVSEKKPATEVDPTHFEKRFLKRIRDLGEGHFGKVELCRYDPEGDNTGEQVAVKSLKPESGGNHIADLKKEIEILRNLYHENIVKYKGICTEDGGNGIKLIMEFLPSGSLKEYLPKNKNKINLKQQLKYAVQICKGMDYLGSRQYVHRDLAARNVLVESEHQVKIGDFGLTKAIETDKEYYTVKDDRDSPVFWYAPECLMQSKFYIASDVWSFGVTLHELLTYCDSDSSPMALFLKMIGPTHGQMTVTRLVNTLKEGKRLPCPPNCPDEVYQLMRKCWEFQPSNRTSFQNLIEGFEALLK
Chain of Mitogen-activated protein kinase kinase kinase kinase 4 (O95819 2-1239 limits assumed): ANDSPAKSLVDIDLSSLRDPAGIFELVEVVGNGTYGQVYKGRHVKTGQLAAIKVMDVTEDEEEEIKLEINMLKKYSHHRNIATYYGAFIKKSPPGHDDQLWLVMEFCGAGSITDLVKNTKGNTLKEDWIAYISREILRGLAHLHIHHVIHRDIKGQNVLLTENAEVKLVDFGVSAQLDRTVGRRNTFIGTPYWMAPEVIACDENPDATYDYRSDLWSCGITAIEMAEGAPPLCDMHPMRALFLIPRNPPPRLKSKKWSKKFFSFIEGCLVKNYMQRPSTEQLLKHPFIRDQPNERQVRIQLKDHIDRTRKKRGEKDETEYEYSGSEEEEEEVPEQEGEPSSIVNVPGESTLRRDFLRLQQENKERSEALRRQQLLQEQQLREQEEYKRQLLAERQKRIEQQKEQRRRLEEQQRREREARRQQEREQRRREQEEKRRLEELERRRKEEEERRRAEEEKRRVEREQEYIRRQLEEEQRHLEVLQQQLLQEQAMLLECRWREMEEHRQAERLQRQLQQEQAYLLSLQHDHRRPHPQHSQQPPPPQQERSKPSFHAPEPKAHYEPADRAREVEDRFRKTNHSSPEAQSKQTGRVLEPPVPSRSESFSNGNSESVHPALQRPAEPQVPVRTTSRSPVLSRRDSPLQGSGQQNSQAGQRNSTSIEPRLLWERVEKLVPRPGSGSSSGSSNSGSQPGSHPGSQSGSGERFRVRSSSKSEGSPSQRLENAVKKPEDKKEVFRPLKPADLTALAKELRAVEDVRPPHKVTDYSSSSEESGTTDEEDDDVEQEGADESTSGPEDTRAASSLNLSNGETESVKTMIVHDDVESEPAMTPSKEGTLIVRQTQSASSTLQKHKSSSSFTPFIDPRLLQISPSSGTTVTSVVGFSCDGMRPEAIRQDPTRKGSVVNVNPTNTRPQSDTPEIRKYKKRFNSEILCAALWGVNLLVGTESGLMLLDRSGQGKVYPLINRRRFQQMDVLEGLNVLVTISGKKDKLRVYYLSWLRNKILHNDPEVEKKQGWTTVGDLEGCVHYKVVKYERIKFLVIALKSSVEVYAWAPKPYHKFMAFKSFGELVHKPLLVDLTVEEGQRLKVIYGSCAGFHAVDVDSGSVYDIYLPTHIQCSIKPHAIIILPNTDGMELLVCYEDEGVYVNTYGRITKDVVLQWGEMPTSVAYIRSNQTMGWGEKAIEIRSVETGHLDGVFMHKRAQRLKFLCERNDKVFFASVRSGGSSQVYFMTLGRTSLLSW
Chain of Serine/threonine-protein kinase 33 (Homo sapiens) (Q9BYT3 whole entry, looked up): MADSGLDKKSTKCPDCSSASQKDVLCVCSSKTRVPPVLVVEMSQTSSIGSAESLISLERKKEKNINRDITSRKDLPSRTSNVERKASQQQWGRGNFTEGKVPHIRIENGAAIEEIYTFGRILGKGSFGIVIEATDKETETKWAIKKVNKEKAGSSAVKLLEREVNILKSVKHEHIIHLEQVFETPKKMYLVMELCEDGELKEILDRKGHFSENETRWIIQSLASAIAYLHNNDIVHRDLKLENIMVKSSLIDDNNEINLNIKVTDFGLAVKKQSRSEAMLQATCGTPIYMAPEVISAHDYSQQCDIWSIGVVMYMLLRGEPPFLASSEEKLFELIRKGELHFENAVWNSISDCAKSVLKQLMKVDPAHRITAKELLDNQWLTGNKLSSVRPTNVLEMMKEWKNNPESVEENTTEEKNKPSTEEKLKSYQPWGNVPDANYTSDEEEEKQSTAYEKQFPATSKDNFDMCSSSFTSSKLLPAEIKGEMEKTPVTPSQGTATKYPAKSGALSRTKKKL
Chain of Serine/threonine-protein kinase 38 (Homo sapiens) (Q15208 2-465 limits assumed): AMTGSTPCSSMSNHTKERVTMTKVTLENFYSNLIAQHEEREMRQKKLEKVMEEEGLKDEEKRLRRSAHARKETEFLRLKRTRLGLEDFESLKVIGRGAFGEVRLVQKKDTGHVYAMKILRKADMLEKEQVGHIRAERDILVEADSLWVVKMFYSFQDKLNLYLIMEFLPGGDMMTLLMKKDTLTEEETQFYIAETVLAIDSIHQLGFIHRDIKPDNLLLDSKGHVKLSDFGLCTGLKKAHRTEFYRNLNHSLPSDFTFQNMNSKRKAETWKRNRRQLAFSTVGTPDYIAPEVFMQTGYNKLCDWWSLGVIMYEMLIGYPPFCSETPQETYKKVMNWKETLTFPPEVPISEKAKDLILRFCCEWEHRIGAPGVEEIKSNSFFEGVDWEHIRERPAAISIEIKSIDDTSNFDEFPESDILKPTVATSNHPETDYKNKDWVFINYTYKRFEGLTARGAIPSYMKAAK
Chain of Proto-oncogene tyrosine-protein kinase receptor Ret (Homo sapiens) (P07949 whole entry): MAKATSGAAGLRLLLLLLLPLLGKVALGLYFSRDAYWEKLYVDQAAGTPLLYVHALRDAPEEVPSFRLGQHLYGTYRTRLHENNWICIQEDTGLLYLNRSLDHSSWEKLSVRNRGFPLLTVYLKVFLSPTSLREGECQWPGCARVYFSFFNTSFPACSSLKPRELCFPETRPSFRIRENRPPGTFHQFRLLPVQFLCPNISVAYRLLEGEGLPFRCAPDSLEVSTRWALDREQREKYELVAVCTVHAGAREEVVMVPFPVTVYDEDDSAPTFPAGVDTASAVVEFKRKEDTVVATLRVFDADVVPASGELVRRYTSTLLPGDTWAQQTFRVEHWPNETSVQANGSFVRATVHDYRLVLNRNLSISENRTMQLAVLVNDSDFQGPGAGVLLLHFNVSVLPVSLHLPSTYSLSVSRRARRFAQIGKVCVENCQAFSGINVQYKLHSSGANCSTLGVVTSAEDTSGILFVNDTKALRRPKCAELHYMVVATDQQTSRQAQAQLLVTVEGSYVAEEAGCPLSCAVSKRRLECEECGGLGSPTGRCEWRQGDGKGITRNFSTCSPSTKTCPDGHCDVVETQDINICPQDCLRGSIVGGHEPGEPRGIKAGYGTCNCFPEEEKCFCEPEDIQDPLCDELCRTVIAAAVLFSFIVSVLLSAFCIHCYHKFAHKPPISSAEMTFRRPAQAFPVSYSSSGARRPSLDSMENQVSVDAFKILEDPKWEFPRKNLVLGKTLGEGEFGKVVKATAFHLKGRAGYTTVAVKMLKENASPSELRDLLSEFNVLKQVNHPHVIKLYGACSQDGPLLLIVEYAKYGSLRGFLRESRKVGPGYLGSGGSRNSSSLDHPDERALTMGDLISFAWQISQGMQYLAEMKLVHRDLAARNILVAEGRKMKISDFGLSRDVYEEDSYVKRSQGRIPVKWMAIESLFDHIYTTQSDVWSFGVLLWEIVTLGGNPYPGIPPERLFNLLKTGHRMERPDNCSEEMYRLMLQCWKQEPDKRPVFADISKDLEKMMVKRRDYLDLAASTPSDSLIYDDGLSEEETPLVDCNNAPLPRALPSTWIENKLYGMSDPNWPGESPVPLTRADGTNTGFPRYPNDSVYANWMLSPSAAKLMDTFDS

For the molecule `CNc1cc(Oc2cc(C(=O)Nc3cc(N4CCN(C)CC4)cc(C(F)(F)F)c3)ccc2C)ncn1`, in [1], the inhibition came out at 26%.

For the molecule `CCN1CCN(Cc2ccc(NC(=O)c3ccc(C)c(/C=C/c4cnc5[nH]ccc5c4OC)c3)cc2C(F)(F)F)CC1`, the inhibition came to 68% in experiment [2], 5% in experiment [3] and 68% in experiment [4].

In the case of `CCN1CCN(Cc2ccc(NC(=O)c3ccc(C)c(Oc4ccnc5[nH]ccc45)c3)cc2C(F)(F)F)CC1`, the inhibition in [5] was 19.2%; in experiment [6] it was 29.4%; in experiment [7], -4.5%; in experiment [8], 2.3%. Besides, the inhibition at 1 µM in experiment [9] is -3.2%. Further, in [10], the inhibition result was “inactive”. In addition, in [11], the residual activity was 0%.

As a reminder, the inhibition is the drop in the measured response relative to a control, in per cent. As a reminder, the residual activity is the share of the control activity or signal that is left under treatment. Read a low residual activity as a large loss of activity.
